Assay results published in publication PMC4633329 (Chemistry and physics of lipids, 2015).
≈ marks a conversion by molar mass, not a printed value. Where “and” joins values, the source holds several entries; their conditions need not be identical. Equal entries are not always repeated. Where two headings read alike, the source gives them in different places.

Experiments:
[1] = molecular target: MbCN (Equus caballus, UniProt P68082); experiment: 1H NMR titration of MbCN with OA; type: binding, horse
In short: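 Horse metMb converted to MbCN with 5-fold excess KCN in 30mM Tris, 1mM EDTA, pH 7.4. OA stock (10 or 100mM, pH 8.5, 65°C) added to 0.2-0.8 mM MbCN at 35°C (OA:Mb up to 60:1). 1H NMR at 600 MHz, 35°C, Watergate, 10% D2O, TSP reference. Heme methyl intensity loss fitted to a specific plus non-specific 2-site model by Marquardt-Levenberg regression.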

[2] = molecular target: Mb (Equus caballus, UniProt P68082); experiment: Optical spectra; set-up: species or system horse
[3] = OA solubility from NMR visible EFG; type: physicochemical
[4] = pK of OA by NMR pH titration; type: physicochemical; details: 0.8 mM OA, 35 °C, 1H NMR, referenced to peak position at pH 12.14
[5] = molecular target: FABP; details: read-out: Dissociation Constant KFABP; flux model input; ref [15]; [45]; cited from earlier work
[6] = in the cell, cited from earlier work
[7] = cited from earlier work
[8] = system: Mb; details: 25:1 ratio of SDS to Mb; ref [50]; cited from earlier work
[9] = molecular target: MbCO; details: read-out: MbCO-PA Kd; ref [47]; [48]; cited from earlier work
[10] = molecular target: MbCN; details: read-out: MbCN-PA Kd; ref [47]; [48]; cited from earlier work
[11] = system: deoxy Mb; details: ref [47]; [48]; cited from earlier work

Chain of Mb (Equus caballus, UniProt P68082) (P68082 whole entry): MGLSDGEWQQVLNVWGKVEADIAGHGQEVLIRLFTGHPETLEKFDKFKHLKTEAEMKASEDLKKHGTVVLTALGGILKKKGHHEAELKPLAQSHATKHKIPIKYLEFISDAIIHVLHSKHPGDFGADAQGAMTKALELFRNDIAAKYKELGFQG
Chain of MbCN (Equus caballus, UniProt P68082) (P68082 whole entry): as above

## CCCCCCCC/C=C\CCCCCCCC(=O)O [OA, oleic acid]
[1]; Dissociation Constant KMb2 (non-specific binding), 2-site model, high OA:Mb
  Kd: 37000 µM
[1]; apparent Kd (Kd1, KMb1), specific OA binding to MbCN, heme 8-CH3 signal loss, OA:Mb < 2:1, pH 7.4, 35 °C
  Kd: 45 µM
[2]; OA:Mb of 5:1 to 50:1
  hemichrome formation in optical spectra: do not detect any signs of hemichrome formation
[2]; OA:Mb of 50:1
  reduction in Soret band intensity: 5%
[2]; OA:Mb of 50:1, shifts from 422
  Soret band position: 420 nm
[2]; OA:Mb ratio up to 5:1
  perturbation of Mb Soret band at 422 nm: no significant perturbation
[2]; OA:Mb ratios 20:1 to 50:1
  reduction in Soret band intensity: < 5%
[2]; OA:Mb ratios 20:1 to 50:1, 422 nm without OA
  Soret band position: 420 nm
[2]; OA:Mb up to 50:1
  metMb signal in optical spectra: no detectable metMb signal
[3]; 0.8mM MbCN in Tris, pH 7.4 35°C, 0.0904g/100g total OA added
  Solubility: 7.03×10^−2 g/100g
[3]; 10.8mM MbCN in phosphate, pH 7.4 35°C, 0.0904g/100g total OA added
  Solubility: 6.59×10^−2 g/100g
[3]; 30 mM Tris buffer, 35 °C, pH 7.4, aqueous buffer, kinetic from dmso stock
  Solubility: 1430 µM (≈ 404 µg/mL)
[3]; 30 mM Tris buffer, 35 °C, pH 12, aqueous buffer, kinetic from dmso stock
  Solubility: 2990 µM (≈ 845 µg/mL)
[3]; 30 mM Tris buffer, pH 7.4 35°C, 0.0904g/100g total OA added
  Solubility: 4.04×10^−2 g/100g
[3]; 30 mM Tris buffer, pH 12 35°C, 0.0904g/100g total OA added
  Solubility: 8.45×10^−2 g/100g
[3]; 100 mM phosphate buffer, 35 °C, pH 7.4, aqueous buffer, kinetic from dmso stock
  Solubility: 1260 µM (≈ 356 µg/mL)
[3]; 100 mM phosphate buffer, pH 7.4 35°C, 0.0904g/100g total OA added
  Solubility: 3.56×10^−2 g/100g
[4]
  pK from peak B: 8.22
  pK from peak D: 8.07
[5]
  Kd: 0.014 µM
[6]; highest reported value, ref [52]
  Diffusion Constant, Fatty acid (DOA): 4.6 × 10^−6 cm^2s^−1
[7]; 66 mM phosphate buffer, pH 7.4 at 37°C, ref [53], listed as Oleate
  Solubility: 1.00×10^−6 M and 2.83×10^−5 g/100g
[7]; 0.2 M HEPES, pH 7.4 at 37°C, ref [46], listed as Oleate
  Solubility: 6.00×10^−6 M and 1.70×10^−4 g/100g
[7]; 95% of ethanol at 20°C, ref [22]
  Solubility: ∞
[7]; Acetone at 20°C, ref [22]
  Solubility: ∞
[7]; Benzene at 20°C, ref [22]
  Solubility: ∞

## CCCCCCCCCCCCOS(=O)(=O)[O-].[Na+] [SDS, sodium dodecyl sulfate]
[8]
  loss of Soret band signal intensity: 25%

## CCCCCCCCCCCCCCCC(=O)O [PA, palmitate]
[9]
  Kd: 39 to 48 µM
[10]
  Kd: 43 µM
[11]
  PA interaction with deoxy Mb: does not interact specifically or non-specifically

B1: Mb: myoglobin; solutions prepared from lyophilized horse heart protein (protein, UniProt P68082 2-154, looked up)
Myoglobin: GLSDGEWQQVLNVWGKVEADIAGHGQEVLIRLFTGHPETLEKFDKFKHLKTEAEMKASEDLKKHGTVVLTALGGILKKKGHHEAELKPLAQSHATKHKIPIKYLEFISDAIIHVLHSKHPGDFGADAQGAMTKALELFRNDIAAKYKELGFQG
[6]; ref [34]
  Diffusion Constant, Myoglobin (DMb): 7.85 × 10^−7 cm^2s^−1
